Test results reported in ChEMBL document CHEMBL2057080, “Synthesis, biological evaluation, and structure-activity relationships of a novel class of apurinic/apyrimidinic endonuclease 1 inhibitors” (J Med Chem, 2012).
≈ marks a conversion by molar mass, not a printed value. Calls of active or inactive are those of the source. The rule behind the calls is not given here.

Columns and labels:
HeLa [1] = assay: Potentiation of methyl methanesulfonate cytotoxic activity against human HeLa cells assessed as decrease in cell viability at 2.5 to 5 uM incubated for 8 hrs measured after 56 hrs post compound wash-out by Hoechst 33342 staining-based assay; format: functional
Plasma [2] = assay: Half life in mouse plasma; format: ADME, cell-free
Outline: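 Stability in mouse plasma reported as T1/2. Done by a contract lab, and values are the average of two experiments.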

Plasma [3] = assay: Half life in CD1 mouse plasma at 30 mg/kg, ip; format: ADME, organism-based; set-up: dose 30 mg/kg, route intraperitoneal; details: in vivo
Outline: (§1)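 Male CD1 mice, 6–8 weeks old, n = 3, were given 30 mg/kg IP in 50% PEG 200 or PEG 400 plus 10% Cremophor EL in saline. Cardiac-puncture blood was taken at 0.25, 0.5, 1, 2, 4, 8, 12 and 24 h, with heparin plasma. Brain values were multiplied by 5, and LC/MS/MS was used. The brain/plasma ratio is the average over the 8 time points.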

[4] = Chemical stability of the compound in PBS at pH 7.4 assessed as compound remaining after 48 hrs; format: physicochemical; details: buffer, pH 7.4, 48 h
Outline: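 The compound was held in PBS pH 7.4 and the percent remaining was measured after 48 h. Done by a contract lab, and values are the average of two experiments.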

Plasma [5] = assay: Tmax in CD1 mouse plasma at 30 mg/kg, ip; format: ADME, organism-based; set-up: dose 30 mg/kg, route intraperitoneal; details: in vivo; outline: as §1
CYP3A4 = CYP3A4 (Homo sapiens, UniProt P08684); assay: Inhibition of CYP3A4 at 10 uM; format: ADME
[6] = target: T1, DNA repair nuclease/redox regulator APEX1 (Homo sapiens, UniProt P27695); assay: Inhibition of APE1 in human HeLa whole cell extract using […]-5'-AP-DNA as substrate at 10 uM incubated for 15 mins prior to substrate addition measured after 5 mins by PAGE analysis
Outline: (§2)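 HeLa whole cell extract (300 ng; KCl-extracted hypotonic lysate) was preincubated with inhibitor for 15 min at room temperature, at 100 µM or at 0–100 µM. Then 0.5 pmol 32P AP-DNA was added for 5 min at 37 °C. Samples were run on denaturing PAGE, and incision is reported relative to the no-inhibitor control, from three independent measurements.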

Liver = assay: Half life in mouse liver microsomes; format: ADME, Microsome
Outline: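 Stability in mouse liver microsomes reported as T1/2. Done by a contract lab, and values are the average of two experiments.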

Brain [7] = assay: Tmax in CD1 mouse brain at 30 mg/kg, ip; format: ADME, organism-based; set-up: dose 30 mg/kg, route intraperitoneal; details: in vivo; outline: as §1
[8] = target: T1, DNA repair nuclease/redox regulator APEX1; assay: Competitive inhibition of recombinant APE1 using […]-5'-AP-DNA as substrate assessed as decrease in APE1-DNA complex formation incubated for 10 mins prior to substrate addition measured after 5 mins by electrophoretic mobility shift assay
Outline: (§3)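 APE1 (~28 nM) was preincubated without inhibitor (1% DMSO) or with 1, 3, 10, 30 or 100 µM inhibitor for 10 min on ice. Then 100 fmol (10 nM) 32P AP-DNA was added for 5 min on ice. Complexes were resolved on an 8% native gel and quantified by phosphorimager relative to control, in three independent replicates.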

HeLa [9] = assay: Cytotoxicity against human HeLa cells at 30 uM after 24 hrs by CellTiterGlo assay; format: functional
Outline: (§4)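 HeLa cells were seeded at 6K per well in DMEM/10% FBS and attached overnight. The medium was replaced with compound (5–30 µM) with or without MMS (0.4 mM) or TMZ (1 mM), followed by 24 h at 37 °C. Viability was read with CellTiter-Glo luminescence relative to DMSO, in duplicate. Combination values were normalized to the alkylating agent alone.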

Mus musculus = assay: Toxicity in CD1 mouse assessed as adverse effect at 30 mg/kg, ip after 24 hrs; format: organism-based; set-up: dose 30 mg/kg, route intraperitoneal; details: in vivo
Outline: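 Male CD1 mice, 6–8 weeks old, were given 30 mg/kg IP in PEG/Cremophor EL saline vehicle.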

Brain [10] = assay: Cmax in CD1 mouse brain at 30 mg/kg, ip; format: ADME, organism-based; set-up: dose 30 mg/kg, route intraperitoneal; details: in vivo; outline: as §1
Brain [11] = assay: Half life in CD1 mouse brain at 30 mg/kg, ip; format: ADME, organism-based; set-up: dose 30 mg/kg, route intraperitoneal; details: in vivo; outline: as §1
[12] = target: T1, DNA repair nuclease/redox regulator APEX1; assay: Inhibition of APE1 in human HeLa cells assessed as accumulation of genomic AP sites at 7.5 uM after 24 hrs by aldehyde reactive probe-based assay relative to control; format: cell-based
Outline: (§5)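 HeLa cells at 80% confluency were treated for 24 h at 37 °C with DMSO, 275 µM MMS, or 7.5 µM inhibitor, alone or combined with MMS. Genomic DNA (100 ng/µL) was labelled with Aldehyde Reactive Probe and AP sites were quantified, in triplicate. Significance was tested by Student's t test.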

[13] = target: T1, DNA repair nuclease/redox regulator APEX1; assay: Competitive inhibition of recombinant APE1 using […]-5'-AP-DNA as substrate assessed as decrease in APE1-DNA complex formation at 10 to 100 uM preincubated with substrate for 15 mins prior to enzyme addition measured after 5 mins by electrophoretic mobility shift assay
[14] = target: T1, DNA repair nuclease/redox regulator APEX1; assay: Inhibition of APE1 activity in human HeLa cells assessed as fold increase in genomic AP site accumulation after 24 hrs by aldehyde reactive probe-based assay in presence of methyl methanesulfonate; format: cell-based; outline: as §5
[15] = target: T1, DNA repair nuclease/redox regulator APEX1; assay: Inhibition of human recombinant APE1 after 15 mins by fluorescence based HTS assay
Outline: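 APE1 inhibition was measured in the fluorescence-based qHTS format at up to 57 µM. IC50 is the average of three separate experiments.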

CYP2D6 = CYP2D6 (Homo sapiens, UniProt P10635); assay: Inhibition of CYP2D6 at 10 uM; format: ADME
HeLa [16] = assay: Potentiation of temozolomide cytotoxic activity against human HeLa cells assessed as decrease in cell viability at 2.5 to 5 uM incubated for 8 hrs measured after 56 hrs post compound wash-out by Hoechst 33342 staining-based assay; format: functional
[17] = target: T1, DNA repair nuclease/redox regulator APEX1; assay: Competitive inhibition of recombinant APE1 using […]-5'-AP-DNA as substrate assessed as decrease in APE1-DNA complex formation at 30 uM incubated for 10 mins prior to substrate addition measured after 5 mins by electrophoretic mobility shift assay; outline: as §3
[18] = target: T1, DNA repair nuclease/redox regulator APEX1; assay: Competitive inhibition of recombinant APE1 using […]-5'-AP-DNA as substrate incubated for 15 mins prior to substrate addition measured after 5 mins by Lineweaver-Burk plot analysis
Outline: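 APE1 (~28 pM) was incubated with 0, 5, 10 or 20 µM inhibitor for 15 min at room temperature. 32P AP-DNA was added at 5–100 nM, followed by 5 min at 37 °C and denaturing PAGE. Velocities were measured, and KM and kcat came from Lineweaver–Burk plots.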

[19] = Aqueous kinetic solubility of the compound in PBS at pH 7.4; format: physicochemical; details: read-out: Kinetic_solubility
HeLa [20] = assay: Potentiation of temozolomide cytotoxic activity against human HeLa cells assessed as decrease in cell viability at 10 to 15 uM after 24 hrs by CellTiterGlo assay; format: functional, cell-based; outline: as §4
Plasma [21] = assay: Cmax in CD1 mouse plasma at 30 mg/kg, ip; format: ADME, organism-based; set-up: dose 30 mg/kg, route intraperitoneal; details: in vivo; outline: as §1
[22] = target: T1, DNA repair nuclease/redox regulator APEX1; assay: Inhibition of APE1 in human HeLa whole cell extract using […]-5'-AP-DNA as substrate assessed as activity remaining at 100 uM incubated for 15 mins prior to substrate addition measured after 5 mins by PAGE analysis relative to control; outline: as §2
HeLa [23] = assay: Potentiation of methyl methanesulfonate cytotoxic activity against human HeLa cells assessed as decrease in cell viability at 10 to 15 uM after 24 hrs by CellTiterGlo assay; format: functional, cell-based; outline: as §4
[24] = target: T1, DNA repair nuclease/redox regulator APEX1; assay: Inhibition of human APE1 expressed in Escherichia coli rosetta using fluorescein-dabcyl-containing oligonucleotide as substrate after 5 mins by fluorescence spectrophotometry
HeLa [25] = assay: Cytotoxicity against human HeLa cells at 15 uM after 24 hrs by CellTiterGlo assay; format: functional; outline: as §4
HeLa [26] = assay: Potentiation of temozolomide cytotoxic activity against human HeLa cells assessed as decrease in cell viability at 5 to 10 uM after 24 hrs by CellTiterGlo assay; format: functional, cell-based; outline: as §4
[27] = target: T1, DNA repair nuclease/redox regulator APEX1; assay: Inhibition of recombinant APE1 using […]-5'-AP-DNA as substrate incubated for 15 mins prior to substrate addition measured after 5 mins by PAGE analysis
HeLa [28] = assay: Potentiation of methyl methanesulfonate cytotoxic activity against human HeLa cells assessed as decrease in cell viability at 1 to 2 uM incubated for 8 hrs measured after 56 hrs post compound wash-out by Hoechst 33342 staining-based assay; format: functional
HeLa [29] = assay: Potentiation of methyl methanesulfonate cytotoxic activity against human HeLa cells assessed as decrease in cell viability at 5 to 10 uM after 24 hrs by CellTiterGlo assay; format: functional, cell-based; outline: as §4
HeLa [30] = assay: Potentiation of temozolomide cytotoxic activity against human HeLa cells assessed as decrease in cell viability at 1 to 2 uM incubated for 8 hrs measured after 56 hrs post compound wash-out by Hoechst 33342 staining-based assay; format: functional

T1 sequence (P27695 whole entry): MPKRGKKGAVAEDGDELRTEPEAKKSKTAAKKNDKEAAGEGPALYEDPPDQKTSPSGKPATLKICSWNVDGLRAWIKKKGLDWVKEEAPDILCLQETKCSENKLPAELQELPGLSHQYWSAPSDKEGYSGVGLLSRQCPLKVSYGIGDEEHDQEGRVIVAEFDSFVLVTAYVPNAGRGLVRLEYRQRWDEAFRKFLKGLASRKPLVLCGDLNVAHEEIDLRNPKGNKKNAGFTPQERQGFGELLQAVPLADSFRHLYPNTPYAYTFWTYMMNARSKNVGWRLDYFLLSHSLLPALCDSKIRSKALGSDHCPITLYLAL
CYP3A4, sequence (P08684 whole entry): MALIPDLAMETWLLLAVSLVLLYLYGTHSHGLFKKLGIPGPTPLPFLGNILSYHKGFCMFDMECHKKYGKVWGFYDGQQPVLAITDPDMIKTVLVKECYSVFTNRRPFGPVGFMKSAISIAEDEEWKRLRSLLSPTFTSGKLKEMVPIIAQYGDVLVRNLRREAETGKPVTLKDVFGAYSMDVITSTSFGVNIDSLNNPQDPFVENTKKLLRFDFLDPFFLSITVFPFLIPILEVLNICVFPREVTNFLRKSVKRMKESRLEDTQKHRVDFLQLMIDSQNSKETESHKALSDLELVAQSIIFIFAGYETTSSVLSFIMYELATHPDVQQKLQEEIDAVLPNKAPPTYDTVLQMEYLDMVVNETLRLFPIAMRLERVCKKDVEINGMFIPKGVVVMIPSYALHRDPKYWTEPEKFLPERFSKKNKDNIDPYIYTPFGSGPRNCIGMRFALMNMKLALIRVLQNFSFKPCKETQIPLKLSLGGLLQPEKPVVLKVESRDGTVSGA
CYP2D6, sequence (P10635 whole entry): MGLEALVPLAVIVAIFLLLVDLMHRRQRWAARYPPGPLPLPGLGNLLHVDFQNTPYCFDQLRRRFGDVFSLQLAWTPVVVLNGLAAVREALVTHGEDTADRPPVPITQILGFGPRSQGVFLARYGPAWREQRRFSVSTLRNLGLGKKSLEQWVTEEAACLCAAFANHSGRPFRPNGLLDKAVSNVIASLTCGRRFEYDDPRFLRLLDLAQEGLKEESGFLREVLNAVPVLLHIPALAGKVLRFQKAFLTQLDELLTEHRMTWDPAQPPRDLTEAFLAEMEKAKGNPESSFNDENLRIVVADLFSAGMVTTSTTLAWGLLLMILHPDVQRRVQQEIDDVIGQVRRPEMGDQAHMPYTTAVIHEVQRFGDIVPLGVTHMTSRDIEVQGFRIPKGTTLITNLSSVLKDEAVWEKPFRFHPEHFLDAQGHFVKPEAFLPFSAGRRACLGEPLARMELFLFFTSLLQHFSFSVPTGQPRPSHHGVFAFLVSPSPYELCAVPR

| t1/2 (Plasma [2]) | t1/2 (Plasma [3]) | Stability [4] | Tmax (Plasma [5]) | inhibition at 10 µM (CYP3A4) | t1/2 (Liver) | Tmax (Brain [7]) | inhibition [8] | Cmax (Brain [10]) | t1/2 (Brain [11]) | inhibition [12] | inhibition [13] | fold change (FC) [14] | IC50 [15] | inhibition at 10 µM (CYP2D6) | inhibition [17] | inhibition [18] | solubility kinetic [19] | Cmax (Plasma [21]) | Compound | Activity (Mus musculus) | further results |
| --- | --- | --- | --- | --- | --- | --- | --- | --- | --- | --- | --- | --- | --- | --- | --- | --- | --- | --- | --- | --- | --- |
| 3.55 h | 5 h | 100% | 0.25 h | 50% | 0.13 h | 0.25 h | Dose-dependent effect | 92 µM | 2.5 h | Active | Active | 3 | 3.3 µM | 39% | Active | Active | 51.6 µM (≈ 16.3 µg/mL) | 36 µM | CC(=O)Nc1sc2c(c1-c1nc3ccccc3s1)CNC2 | Non-toxic | Activity (HeLa [1]): Active; inhibition [6]: Active; Activity (HeLa [9]): 50%; Activity (HeLa [16]): Active; Activity (HeLa [20]): Active; Activity [22]: 0.1%; Activity (HeLa [23]): Active |
|  |  |  |  |  |  |  |  |  |  |  |  |  | 32 µM |  |  |  |  |  | Cc1cc(C)c2c(N)c3cccc(C)c3nc2n1 |  | IC50 [24]: 32 µM |
| > 4.17 h | 2.1 h | 100% | 0.25 h | 53% | 1.33 h | 0.25 h | Dose-dependent effect | 217 µM | 1 h | Active | Active | 3 | 2 µM | 0% | Active | Active | 20.4 µM (≈ 7.58 µg/mL) | 16 µM | CC(=O)Nc1sc2c(c1-c1nc3ccccc3s1)CCN(C(C)C)C2 | Non-toxic | Activity (HeLa [25]): 50%; Activity (HeLa [26]): Active; IC50 [27]: 12 µM; Activity (HeLa [28]): Active; Activity (HeLa [29]): Active; Activity (HeLa [30]): Active; Activity [22]: 0.6% |
